{"source": "paper PMC6716794", "about": "(Biochemistry, 2019)", "key": {"thrombin ABE I": {"system": "thrombin ABE I", "conditions": "ligand bound to ABE II; cited from earlier work"}, "[1]": {"molecular_target": "T1, ProT (prothrombin), pro-ABE I (Homo sapiens, UniProt P00734)", "test": "1D and 2D 1H,15N-HSQC NMR titration with ProT", "type": "binding", "conditions": "[15N]-labeled at F55, K51, E53, D58 and E60; pH 6.5, 25 °C", "outline": "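Human plasma prothrombin buffer-exchanged into NMR buffer (25 mM H3PO4, 150 mM NaCl, 0.2 mM EDTA, pH 6.5). 15N-labeled PAR1 peptide held constant at 50 μM while protein was serially diluted from 115 or 150 μM. 1D/2D 1H,15N-HSQC shifts were fitted to a quadratic binding equation for KD, with Monte-Carlo errors assuming 10% dilution error. Titrations were run at least in duplicate.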"}, "[2]": {"molecular_target": "T1, ProT (prothrombin), pro-ABE I", "test": "1D proton line broadening with ProT", "type": "binding", "conditions": "NMR buffer pH 6.5, 25 °C", "outline": "(§1)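 Human plasma proteins: prothrombin, and thrombin blocked with PPACK (4:1 PPACK:thrombin, 37 °C, 30 min). Both were exchanged by ultrafiltration into NMR buffer (25 mM H3PO4, 150 mM NaCl, 0.2 mM EDTA, pH 6.5), and concentrations were set by E1%280 (13.8 prothrombin, 18.3 thrombin). Peptide at about 10-fold excess. Peptide 1H spectra were compared with and without enzyme.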"}, "PPACK-thrombin, ABE I": {"system": "PPACK-thrombin, ABE I", "test": "1D proton line broadening with PPACK-thrombin", "type": "binding, human", "conditions": "NMR buffer pH 6.5, 25 °C", "outline": "as §1"}}, "note": "Entries after “also recorded” stand apart in the source; their conditions may differ."}
{"substance": "GpIbα: platelet receptor glycoprotein GpIbα, binds thrombin ABE II", "values": [{"measurement": "Effect on affinity of thrombomodulin TM456 for thrombin ABE I", "setting": "thrombin ABE I", "value": "the affinity of thrombomodulin TM456 for ABE I decreases"}]}
{"substance": "PAR1G (49–62, P54G): weak binding PAR1 variant, residues 49–62 with P54G (NDKYEGFWEDEEKN; UniProt P25116 49-62, looked up, fragment P54G)", "values": [{"measurement": "Binding with pro-ABE I on ProT", "setting": "[1]", "value": "very weak binding with pro-ABE I on ProT"}, {"measurement": "1D proton line broadening with ProT (PAR1G)", "setting": "[2]; 830 μM PAR1G with 83 μM ProT", "value": "1D proton line broadening could still be observed"}, {"measurement": "1D proton line broadening with mature thrombin (PAR1G)", "setting": "PPACK-thrombin, ABE I; 870 μM PAR1G with 87 μM PPACK-thrombin", "value": "increased further with the mature thrombin; also recorded: the interactions increased upon formation of mature thrombin"}]}
{"substance": "PAR1P (49–62, P54): native PAR1 sequence peptide, residues 49–62, P54 (NDKYEPFWEDEEKN; UniProt P25116 49-62, looked up, fragment)", "values": [{"measurement": "1D proton line broadening with ProT (PAR1P)", "setting": "[2]; 780 μM PAR1P with 59 μM ProT, residues D50, K51, E53, F55, D58, E60", "value": "Substantial amide proton peak broadening; also recorded: moderate interactions with ProT"}, {"measurement": "1D proton line broadening with PPACK-thrombin (PAR1P)", "setting": "PPACK-thrombin, ABE I; 900 μM PAR1P with 97 μM PPACK-thrombin", "value": "increase in line broadening; also recorded: the interactions increased upon formation of mature thrombin"}]}
